Measured values published in ChEMBL document CHEMBL1123835, “Synthesis and biological properties of actinomycin D chromophoric analogues substituted at the 7-carbon with aziridine and aminopropoxy functions” (1987).
Converted amounts (≈) assume the structure as drawn. *1 amine or outer side, *2 acyl side, *3 side chain or, on linkers, in order; H or OH if unused. Where a SMILES comes first, the peptide text is derived from it. Bridges are numbered along the chain shown (N, C = ends). Roman numbers before positions name the chains, in order. [ ]: non-standard residue; d: D form. Actinocin(1to9) = Cc1c2oc3c(C)ccc(C(=O)[*:2])c3nc-2c(C(=O)[*:1])c(N)c1=O; NMeV = CN[C@H](C(=O)O)C(C)C; Sar = CNCC(=O)O

Assays:
CCRF-CEM = assay: In vitro growth inhibition of CCRF-CEM (Human leukemic lymphoblastic) cell; type: functional; settings: read-out: ID50 (the source's name)
Outline: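 Human CCRF-CEM lymphoblastic leukemia cells were grown in continuous spinner (suspension) culture in log phase. Compounds were dissolved in Me2SO/saline, with under 1% Me2SO in the final medium. ID50 (ng/mL) is the concentration giving 50% growth inhibition at 48 h, averaged over three experiments.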

B16 = assay: compound was evaluated in vitro for growth inhibition of B16 (Murine melanoma cell line) cell; type: functional; settings: Mus musculus, read-out: ID50 (the source's name)
Outline: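 Murine B16 melanoma cells were grown as a monolayer culture in log-phase growth. Compounds were dissolved in Me2SO/saline, with under 1% Me2SO in the final growth medium. ID50 (ng/mL) is the concentration giving 50% growth inhibition after 48 h, averaged over three experiments.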

[1] = Compound was evaluated for the elevation in temperature (degrees Celsius) for thermal denaturation of DNA.
Outline: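 Calf-thymus DNA at 5.2 × 10^-5 M with drug at 2.5 × 10^-5 M in 0.01 M phosphate buffer (pH 7) with 10^-5 M EDTA. Thermal denaturation curves were recorded on a thermoprogrammed spectrophotometer with a quartz cell. ΔTm = Tm of DNA–drug complex minus Tm of DNA, with melting in the 67-85 °C range.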

[2] = Compound was evaluated for the elevation in temperature (degrees Centigrade) for thermal denaturation of DNA

Compound	IC50 (CCRF-CEM) [µg/mL]	IC50 (B16) [µg/mL]	Change in Tm [1]	Change in Tm [2]
Cc1c2oc3c(C)ccc(C(=O)N[C@@H]4C(=O)N[C@H](C(C)C)C(=O)N5CCC[C@H]5C(=O)N(C)CC(=O)N(C)[C@@H](C(C)C)C(=O)O[C@@H]4C)c3nc-2c(C(=O)N[C@@H]2C(=O)N[C@H](C(C)C)C(=O)N3CCC[C@H]3C(=O)N(C)CC(=O)N(C)[C@@H](C(C)C)C(=O)O[C@@H]2C)c(N)c1=O [DACTINOMYCIN] (I: T[dV]P[Sar][NMeV] / II: T[dV]P[Sar][NMeV]; ester I:1-I:C, II:1-II:C; linker I:N-II:N via Actinocin(1to9))	0.013 (≈ 0.0104 µM)	0.0033 (≈ 0.00263 µM)	8	
Cc1c2oc3c(C)c(OCC4CN4)cc(C(=O)NC4C(=O)N[C@H](C(C)C)C(=O)N5CCC[C@H]5C(=O)N(C)CC(=O)N(C)[C@@H](C(C)C)C(=O)O[C@H]4C)c3nc-2c(C(=O)NC2C(=O)N[C@H](C(C)C)C(=O)N3CCC[C@H]3C(=O)N(C)CC(=O)N(C)[C@@H](C(C)C)C(=O)O[C@H]2C)c(N)c1=O (some centres not stated)	0.076 (≈ 0.0573 µM)	0.11 (≈ 0.0829 µM)		2.8
Cc1c2oc3c(C)c(OCC(C)N)cc(C(=O)NC4C(=O)N[C@H](C(C)C)C(=O)N5CCC[C@H]5C(=O)N(C)CC(=O)N(C)[C@@H](C(C)C)C(=O)O[C@H]4C)c3nc-2c(C(=O)NC2C(=O)N[C@H](C(C)C)C(=O)N3CCC[C@H]3C(=O)N(C)CC(=O)N(C)[C@@H](C(C)C)C(=O)O[C@H]2C)c(N)c1=O (some centres not stated)	0.06 (≈ 0.0452 µM)	0.055 (≈ 0.0414 µM)	4.8	
C=CCOc1cc(C(=O)NC2C(=O)N[C@H](C(C)C)C(=O)N3CCC[C@H]3C(=O)N(C)CC(=O)N(C)[C@@H](C(C)C)C(=O)O[C@H]2C)c2nc3c(C(=O)NC4C(=O)N[C@H](C(C)C)C(=O)N5CCC[C@H]5C(=O)N(C)CC(=O)N(C)[C@@H](C(C)C)C(=O)O[C@H]4C)c(N)c(=O)c(C)c-3oc2c1C (some centres not stated)	> 0.75	> 1	6.8	
